The record followed here is ChEMBL document CHEMBL4390654, “Microwave-assisted solid-phase synthesis of antisense acpP peptide nucleic acid-peptide conjugates active against colistin- and tigecycline-resistant E. coli and K. pneumoniae” (Eur J Med Chem, 2019).

As usually defined, the MIC is the least concentration at which growth counts as inhibited.

In series [1] the test system is Escherichia coli. As to the kind of experiment: Antibacterial activity against multi-drug resistant Escherichia coli NMI 3548/14 assessed as reduction in microbial growth incubated for 20 hrs. It is filed as functional. An outline of the steps: (§1)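 Broth microdilution MIC (modified Hancock protocol) in non-binding polystyrene plates. Inoculum ~2 × 10^5 CFU/mL in Mueller-Hinton broth with Mg²⁺ and Ca²⁺ at 4 mg/L each. Compounds dissolved in water, diluted in 0.01% acetic acid/0.2% BSA (final), added as 10× stocks. Covered plates incubated 20 h at 35 °C (± 2 °C) with 220 rpm circular shaking before MIC read.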

Series [2] deals with Escherichia coli. Nature of the series: Antibacterial activity against multi-drug resistant Escherichia coli NMI 3898/15 assessed as reduction in microbial growth incubated for 20 hrs. It is filed as functional. The conditions noted are these: NMI 3898/15, 20 h. Put shortly:
as §1

In series [3] the test system is Klebsiella pneumoniae. Nature of the series: Antibacterial activity against multi-drug resistant Klebsiella pneumoniae NMI 2697/14 assessed as reduction in microbial growth incubated for 20 hrs. It is filed as functional. Put shortly:
as §1

The subject of series [4] is Klebsiella pneumoniae. Nature of the series: Antibacterial activity against multi-drug resistant Klebsiella pneumoniae NMI 3081/09 assessed as reduction in microbial growth incubated for 20 hrs. It is filed as functional. An outline of the steps:
as §1

Series [5] deals with Escherichia coli. As to the kind of experiment: Antibacterial activity against Escherichia coli ATCC 25922 assessed as reduction in microbial growth incubated for 20 hrs. It is filed as functional. The conditions noted are these: ATCC 25922, 20 h. Put shortly:
as §1

The test system of series [6] is Escherichia coli. Nature of the series: Antibacterial activity against Escherichia coli lacking a functional SbmA assessed as reduction in microbial growth incubated for 20 hrs. An outline of the steps:
(§2)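 Broth microdilution MIC after a modified Hancock protocol for cationic peptides, in non-binding polystyrene plates. Inoculum ~2 × 10^5 CFU/mL in Mueller-Hinton broth with Mg²⁺ and Ca²⁺ at 4 mg/L each. Compounds dissolved in water, diluted in 0.01% acetic acid, 0.2% BSA (final), added as 10× aliquots. Covered plates incubated 20 h at 35 °C (± 2 °C) with shaking at 220 rpm. MIC read as lowest inhibiting concentration.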

Series [7] has as its system Klebsiella pneumoniae. Nature of the series: Antibacterial activity against Klebsiella pneumoniae ATCC 13883 assessed as reduction in microbial growth incubated for 20 hrs. Conditions: ATCC 13883, 20 h. It counts as functional. Put shortly:
as §2

A further series concerns Pseudomonas aeruginosa. As to the kind of experiment: Antibacterial activity against Pseudomonas aeruginosa PAO1 assessed as reduction in microbial growth incubated for 20 hrs. It counts as functional. Conditions: PAO1, 20 h. An outline of the steps: as §2
In a further series the test system is Acinetobacter baumannii. Nature of the series: Antibacterial activity against Acinetobacter baumannii ATCC 19606 assessed as reduction in microbial growth incubated for 20 hrs. It counts as functional. The conditions noted are these: ATCC 19606 = CIP 70.34 = JCM 6841, 20 h. An outline of the steps: as §2
The next series concerns Staphylococcus aureus. Nature of the series: Antibacterial activity against Staphylococcus aureus ATCC 29213 assessed as reduction in microbial growth incubated for 20 hrs. It counts as functional. The conditions noted are these: ATCC 29213, 20 h. Put shortly:
as §2

A short description of series [8]: Hemolytic activity against RBC (unknown origin) at 100 uM. It is filed as ADME, cell-based, Erythrocyte. The conditions noted are these: red blood cells (erythrocytes); read-out: Activity.

Peptide text beside a SMILES is read from it. * marks the point of attachment. X3 = CC[C@H](C)[C@@H](C(=O)*)N(C(=O)[C@H](CCCNC(=N)N)NC(=O)CCCCCNC(=O)[C@@H](N)CCCNC(=N)N)C(=O)[C@H](CCCNC(=N)N)NC(=O)CCCCCNC(=O)[C@@H](N)CCCNC(=N)N Bounds are passed on as bounds.

On to `C[C@@H](O)[C@H]1C(=O)N2C(C(=O)O)=C(SCCNC=N)C[C@H]12` [IMIPENEM ANHYDROUS], for which the minimal inhibitory concentration (MIC) came out at 2 µg/mL in the series with Escherichia coli [1] (NMI 3548/14, 20 h); 0.5 µg/mL with Escherichia coli [2]; 4 µg/mL with Klebsiella pneumoniae [3] (NMI 2697/14, 20 h); 32 µg/mL with Klebsiella pneumoniae [4] (NMI 3081/09, 20 h).
Regarding `CC[C@H](C)[C@H](NC(=O)[C@H](CCCCN)NC(=O)[C@H]([C@@H](C)CC)N(C(=O)[C@H](CCCNC(=N)N)NC(=O)CCCCCNC(=O)[C@@H](N)CCCNC(=N)N)C(=O)[C@H](CCCNC(=N)N)NC(=O)CCCCCNC(=O)[C@@H](N)CCCNC(=N)N)C(=O)N[C@@H](CC(C)C)C(=O)N[C@@H](Cc1ccccc1)C(=O)N[C@@H](CCC(N)=O)C(=O)N[C@@H](CC(N)=O)C(=O)N[C@@H](CCCNC(=N)N)C(=O)N[C@@H](CCCNC(=N)N)C(=O)N[C@@H](CCSC)C(=O)N[C@@H](CCCCN)C(=O)N[C@@H](Cc1c[nH]c2ccccc12)C(=O)N[C@@H](CCCCN)C(=O)N[C@@H](CCCCN)C(=O)N[C@@H](CS)C(=O)N[C@H](C(=O)N[C@@H](CS)C(=O)N[C@H](C(=O)N[C@H](C(=O)N[C@@H](C)C(=O)N[C@@H](CS)C(=O)N[C@@H](C)C(=O)N[C@@H](CS)C(=O)N[C@H](C(N)=O)[C@@H](C)O)[C@@H](C)O)[C@@H](C)O)[C@@H](C)O` (X3-KILFQNRRMKWKKCTCTTACACT-NH2), the MIC was 64 µg/mL in the series with Escherichia coli [5]; 64 µg/mL in the series with Escherichia coli [6]; greater than 64 µg/mL in the series with Klebsiella pneumoniae [7]; 32 µg/mL in the series with Pseudomonas aeruginosa; 16 to 32 µg/mL in the series on Acinetobacter baumannii; greater than 64 µg/mL with Staphylococcus aureus. Also, the MIC in the series on Escherichia coli [1] (NMI 3548/14, 20 h) is 8 to 16 µg/mL; in the series on Escherichia coli [2], 32 µg/mL; with Klebsiella pneumoniae [3] (NMI 2697/14, 20 h), no less than 64 µg/mL; with Klebsiella pneumoniae [4] (NMI 3081/09, 20 h), 16 µg/mL. The hemolysis at 100 µM in [8] is less than 1%.
In the case of `CN(C)c1cc(NC(=O)CNC(C)(C)C)c(O)c2c1C[C@H]1C[C@H]3[C@H](N(C)C)C(O)=C(C(N)=O)C(=O)[C@@]3(O)C(O)=C1C2=O` [TIGECYCLINE], the MIC in the series on Escherichia coli [1] (NMI 3548/14, 20 h) was found to be 16 µg/mL; with Escherichia coli [2], 0.5 µg/mL; in the series with Klebsiella pneumoniae [3] (NMI 2697/14, 20 h), 0.5 µg/mL; in the series on Klebsiella pneumoniae [4] (NMI 3081/09, 20 h) it was 2 µg/mL.
Consider `O=C(O)c1cn(C2CC2)c2cc(N3CCNCC3)c(F)cc2c1=O` [CIPROFLOXACIN], for which the MIC is greater than 32 µg/mL with Escherichia coli [2]; 2 µg/mL in the series with Klebsiella pneumoniae [3] (NMI 2697/14, 20 h); greater than 32 µg/mL with Klebsiella pneumoniae [4] (NMI 3081/09, 20 h).
For `CN(C)[C@@H]1C(O)=C(C(N)=O)C(=O)[C@@]2(O)C(O)=C3C(=O)c4c(O)cccc4[C@@](C)(O)[C@H]3C[C@@H]12` [TETRACYCLINE], the minimum inhibitory concentration (MIC) was 8 µg/mL in the series with Escherichia coli [1] (NMI 3548/14, 20 h); 64 µg/mL in the series with Escherichia coli [2]; 16 µg/mL in the series on Klebsiella pneumoniae [3] (NMI 2697/14, 20 h); greater than 256 µg/mL in the series with Klebsiella pneumoniae [4] (NMI 3081/09, 20 h).
For `C[C@H]1[C@H](NC(=O)/C(=N\OC(C)(C)C(=O)O)c2csc(N)n2)C(=O)N1S(=O)(=O)O` [AZTREONAM], in that order: greater than 16 µg/mL, 8 µg/mL, 16 µg/mL and greater than 256 µg/mL.
In the case of `CC[C@H](C)[C@H](NC(=O)[C@H](CCCCN)NC(=O)[C@H]([C@@H](C)CC)N(C(=O)[C@H](CCCNC(=N)N)NC(=O)CCCCCNC(=O)[C@@H](N)CCCNC(=N)N)C(=O)[C@H](CCCNC(=N)N)NC(=O)CCCCCNC(=O)[C@@H](N)CCCNC(=N)N)C(=O)N[C@@H](CC(C)C)C(=O)N[C@@H](Cc1ccccc1)C(=O)N[C@@H](CCC(N)=O)C(=O)N[C@@H](CC(N)=O)C(=O)N[C@@H](CCCNC(=N)N)C(=O)N[C@@H](CCCNC(=N)N)C(=O)N[C@@H](CCSC)C(=O)N[C@@H](CCCCN)C(=O)N[C@@H](Cc1c[nH]c2ccccc12)C(=O)N[C@@H](CCCCN)C(=O)N[C@@H](CCCCN)C(=O)N[C@@H](CS)C(=O)N[C@H](C(=O)N[C@@H](CS)C(=O)N[C@@H](C)C(=O)N[C@H](C(=O)N[C@@H](C)C(=O)N[C@@H](CS)C(=O)N[C@H](C(=O)N[C@@H](CS)C(=O)N[C@H](C(N)=O)[C@@H](C)O)[C@@H](C)O)[C@@H](C)O)[C@@H](C)O` (X3-KILFQNRRMKWKKCTCATACTCT-NH2), the MIC in the series on Escherichia coli [5] is 16 µg/mL; with Escherichia coli [6], 16 µg/mL; in the series with Klebsiella pneumoniae [7] it was 8 µg/mL; in the series on Pseudomonas aeruginosa it was 32 µg/mL; in the series on Acinetobacter baumannii it was 16 µg/mL; in the series on Staphylococcus aureus, greater than 64 µg/mL. Moreover, the MIC with Escherichia coli [1] (NMI 3548/14, 20 h) is 32 µg/mL; in the series with Escherichia coli [2], no less than 64 µg/mL; in the series on Klebsiella pneumoniae [3] (NMI 2697/14, 20 h), greater than 64 µg/mL; in the series on Klebsiella pneumoniae [4] (NMI 3081/09, 20 h), greater than 64 µg/mL. In addition, in series [8], the hemolysis at 100 µM is less than 1%.
As for `CCN1CCN(C(=O)N[C@@H](C(=O)N[C@@H]2C(=O)N3[C@@H]2SC(C)(C)[C@@H]3C(=O)O)c2ccccc2)C(=O)C1=O` [PIPERACILLIN], the MIC in the series on Escherichia coli [1] (NMI 3548/14, 20 h) was 8 µg/mL; in the series with Escherichia coli [2], greater than 256 µg/mL; with Klebsiella pneumoniae [3] (NMI 2697/14, 20 h), greater than 256 µg/mL; in the series on Klebsiella pneumoniae [4] (NMI 3081/09, 20 h), greater than 256 µg/mL.
As to `CO/N=C(\C(=O)N[C@@H]1C(=O)N2C(C(=O)O)=C(COC(C)=O)CS[C@H]12)c1csc(N)n1` [CEFOTAXIME], the MIC in the series with Escherichia coli [1] (NMI 3548/14, 20 h) is 16 µg/mL; in the series with Escherichia coli [2], 16 µg/mL; in the series with Klebsiella pneumoniae [3] (NMI 2697/14, 20 h) it was greater than 32 µg/mL; in the series with Klebsiella pneumoniae [4] (NMI 3081/09, 20 h), greater than 32 µg/mL.
Turning to `NCC[C@H](O)C(=O)N[C@@H]1C[C@H](N)[C@@H](O[C@H]2O[C@H](CN)[C@@H](O)[C@H](O)[C@H]2O)[C@H](O)[C@H]1O[C@H]1O[C@H](CO)[C@@H](O)[C@H](N)[C@H]1O` [AMIKACIN], the MIC in the series with Escherichia coli [1] (NMI 3548/14, 20 h) stood at 8 µg/mL; in the series with Escherichia coli [2] it was 2 µg/mL; in the series with Klebsiella pneumoniae [3] (NMI 2697/14, 20 h), 32 µg/mL; with Klebsiella pneumoniae [4] (NMI 3081/09, 20 h) it was 16 µg/mL.
The matching figures for `CC1(C)S[C@@H]2[C@H](NC(=O)[C@H](N)c3ccccc3)C(=O)N2[C@H]1C(=O)O` [AMPICILLIN]: greater than 128 µg/mL, greater than 256 µg/mL, greater than 128 µg/mL and greater than 256 µg/mL.
For `CC(C)(O/N=C(\C(=O)N[C@@H]1C(=O)N2C(C(=O)[O-])=C(C[n+]3ccccc3)CS[C@H]12)c1csc(N)n1)C(=O)O` [CEFTAZIDIME], in that order: 2 µg/mL, 64 µg/mL, greater than 32 µg/mL and 64 µg/mL.
Regarding `C[C@@H](O)[C@H]1C(=O)N2C(C(=O)O)=C(S[C@@H]3CN[C@H](C(=O)N(C)C)C3)[C@H](C)[C@H]12` [MEROPENEM], the MIC in the series with Escherichia coli [1] (NMI 3548/14, 20 h) was 0.5 µg/mL; in the series with Escherichia coli [2] it was 0.125 µg/mL; with Klebsiella pneumoniae [3] (NMI 2697/14, 20 h) it was 1 µg/mL; in the series on Klebsiella pneumoniae [4] (NMI 3081/09, 20 h), greater than 32 µg/mL.
Take GENTAMICIN: the MIC in the series on Escherichia coli [1] was 2 µg/mL; in the series on Klebsiella pneumoniae [3] it was greater than 64 µg/mL; in the series with Klebsiella pneumoniae [4], 2 µg/mL.
On to `CO/N=C(\C(=O)N[C@@H]1C(=O)N2C(C(=O)[O-])=C(C[N+]3(C)CCCC3)CS[C@H]12)c1csc(N)n1`, for which the minimum inhibitory concentration (MIC) in the series on Escherichia coli [1] (NMI 3548/14, 20 h) was 2 µg/mL; in the series with Klebsiella pneumoniae [3] (NMI 2697/14, 20 h) it was 16 µg/mL; with Klebsiella pneumoniae [4] (NMI 3081/09, 20 h), greater than 256 µg/mL.
